{"source": "ChEMBL document CHEMBL4342493", "about": "“Design and Optimization of 3'-(Imidazo[1,2-a]pyrazin-3-yl)-[1,1'-biphenyl]-3-carboxamides as Selective DDR1 Inhibitors” (ACS Med Chem Lett, 2020)", "key": {"[1]": {"biological_target": "T1, Discoidin domain-containing receptor 2 (Homo sapiens, UniProt Q16832)", "T1 sequence (Q16832 whole entry)": "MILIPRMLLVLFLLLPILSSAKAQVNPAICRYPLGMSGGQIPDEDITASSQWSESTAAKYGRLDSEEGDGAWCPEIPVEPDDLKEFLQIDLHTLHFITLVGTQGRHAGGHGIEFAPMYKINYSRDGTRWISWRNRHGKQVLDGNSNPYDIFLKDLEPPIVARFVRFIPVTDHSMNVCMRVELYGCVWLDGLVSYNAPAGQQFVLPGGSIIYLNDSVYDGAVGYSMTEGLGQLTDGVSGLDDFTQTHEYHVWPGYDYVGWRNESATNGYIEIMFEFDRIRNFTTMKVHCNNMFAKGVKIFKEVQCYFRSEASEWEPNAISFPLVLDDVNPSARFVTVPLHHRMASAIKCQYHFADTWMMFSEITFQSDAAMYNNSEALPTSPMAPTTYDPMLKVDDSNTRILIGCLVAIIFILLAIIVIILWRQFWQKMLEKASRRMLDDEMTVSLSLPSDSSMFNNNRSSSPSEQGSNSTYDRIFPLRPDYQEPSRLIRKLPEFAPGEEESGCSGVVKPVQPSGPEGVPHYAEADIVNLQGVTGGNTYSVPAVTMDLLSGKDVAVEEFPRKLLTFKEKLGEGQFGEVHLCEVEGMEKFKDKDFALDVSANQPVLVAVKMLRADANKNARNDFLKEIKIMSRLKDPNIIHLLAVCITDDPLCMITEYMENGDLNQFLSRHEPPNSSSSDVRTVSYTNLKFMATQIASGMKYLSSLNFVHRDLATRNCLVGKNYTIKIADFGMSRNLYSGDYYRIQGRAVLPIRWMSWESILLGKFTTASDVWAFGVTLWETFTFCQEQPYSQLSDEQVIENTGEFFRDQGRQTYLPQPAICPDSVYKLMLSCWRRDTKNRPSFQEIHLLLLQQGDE", "assay": "Inhibition of recombinant human GST-tagged DDR2 cytoplasmic domain (427 to 855 residues) expressed in baculovirus expression system using Fluorescein-poly GAT as substrate incubated for 1 hr in presence of ATP by LanthaScreen Eu kinase assay", "summary_of_the_method": "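LanthaScreen Eu kinase assay for DDR2; IC50 values are means of three independent experiments, variations <20%.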"}, "Homo sapiens [2]": {"organism": "Homo sapiens", "assay": "Selectivity index, ratio of IC50 for recombinant human GST-tagged DDR2 cytoplasmic domain (427 to 855 residues) expressed in baculovirus expression system to IC50 for recombinant human GST-tagged DDR1 catalytic domain (440 to 876 residues) expressed in baculovirus expression system using Fluorescein-poly GAT as substrate incubated for 1 hr in presence of ATP by LanthaScreen Eu kinase assay", "summary_of_the_method": "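Ratio of DDR2 IC50 to DDR1 IC50. Both kinases were measured by LanthaScreen Eu kinase assay. Each IC50 is the mean of three independent experiments, with variation <20%.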"}, "Homo sapiens [3]": {"organism": "Homo sapiens", "assay": "Selectivity index, ratio of IC50 for human recombinant full length His-tagged Bcr-Abl expressed in baculovirus expression system using tyrosine-2 peptide as substrate after 1 hr in presence of […] ATP by FRET based Z'-LYTE assay to IC50 for recombinant human GST-tagged DDR1 catalytic domain (440 to 876 residues) expressed in baculovirus expression system using Fluorescein-poly GAT as substrate incubated for 1 hr in presence of ATP by LanthaScreen Eu kinase assay", "summary_of_the_method": "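Ratio of Bcr-Abl IC50 to DDR1 IC50. Bcr-Abl was measured by FRET-based Z′-Lyte assay and DDR1 by LanthaScreen Eu kinase assay. Each IC50 is the mean of three independent experiments, with variation <20%.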"}, "[4]": {"biological_target": "T2, Dual specificity protein kinase TTK (Homo sapiens) (UniProt P33981)", "T2 sequence (whole entry)": "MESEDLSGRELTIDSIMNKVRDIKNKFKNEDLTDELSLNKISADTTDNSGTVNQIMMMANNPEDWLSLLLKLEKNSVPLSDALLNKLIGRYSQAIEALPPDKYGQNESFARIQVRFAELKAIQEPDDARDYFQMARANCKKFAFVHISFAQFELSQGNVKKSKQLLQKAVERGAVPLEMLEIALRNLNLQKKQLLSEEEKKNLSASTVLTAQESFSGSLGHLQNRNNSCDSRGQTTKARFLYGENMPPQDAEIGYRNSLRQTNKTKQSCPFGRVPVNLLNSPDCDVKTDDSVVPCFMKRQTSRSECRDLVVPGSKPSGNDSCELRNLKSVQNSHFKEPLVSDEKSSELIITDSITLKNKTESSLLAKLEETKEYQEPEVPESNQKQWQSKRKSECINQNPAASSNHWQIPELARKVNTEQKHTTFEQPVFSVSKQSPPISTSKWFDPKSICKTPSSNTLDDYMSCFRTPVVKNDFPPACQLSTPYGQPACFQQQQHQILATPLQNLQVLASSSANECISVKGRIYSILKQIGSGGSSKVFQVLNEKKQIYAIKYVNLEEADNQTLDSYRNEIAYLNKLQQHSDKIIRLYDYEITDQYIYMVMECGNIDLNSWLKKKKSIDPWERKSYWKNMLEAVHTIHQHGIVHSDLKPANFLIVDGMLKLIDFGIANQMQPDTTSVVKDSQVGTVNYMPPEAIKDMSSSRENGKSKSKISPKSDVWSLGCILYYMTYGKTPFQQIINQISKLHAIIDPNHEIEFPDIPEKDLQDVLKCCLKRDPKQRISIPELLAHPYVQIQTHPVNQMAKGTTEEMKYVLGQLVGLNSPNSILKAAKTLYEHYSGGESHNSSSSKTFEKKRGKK", "assay": "Inhibition of wild-type human partial length TTK (N505 to V798 residues) expressed in bacterial expression system assessed as enzyme residual activity at 200 nM after 1 hr by Kinomescan method relative to control"}, "[5]": {"biological_target": "Dual specificity protein kinase CLK4 (Homo sapiens, UniProt Q9HAZ1)", "sequence (Q9HAZ1 whole entry, the tested form may be a part)": "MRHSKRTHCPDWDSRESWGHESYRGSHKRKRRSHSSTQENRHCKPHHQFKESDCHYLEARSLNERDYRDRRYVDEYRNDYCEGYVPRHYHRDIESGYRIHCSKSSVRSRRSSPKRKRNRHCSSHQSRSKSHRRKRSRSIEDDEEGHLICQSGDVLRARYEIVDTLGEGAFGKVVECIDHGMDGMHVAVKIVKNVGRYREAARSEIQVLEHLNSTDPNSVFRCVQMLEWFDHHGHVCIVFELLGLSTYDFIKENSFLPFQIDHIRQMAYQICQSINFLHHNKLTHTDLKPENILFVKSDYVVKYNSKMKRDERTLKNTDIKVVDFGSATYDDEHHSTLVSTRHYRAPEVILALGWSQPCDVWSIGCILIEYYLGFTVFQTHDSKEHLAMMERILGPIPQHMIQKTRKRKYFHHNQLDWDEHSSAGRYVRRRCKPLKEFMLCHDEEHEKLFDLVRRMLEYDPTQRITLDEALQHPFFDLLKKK", "assay": "Binding affinity to wild-type human partial length CLK4 (R135 to K481 residues) expressed in bacterial expression system after 1 hr by Kinomescan method", "summary_of_the_method": "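KINOMEscan binding; Kd determined for DDR1 and the off-target kinases DDR2, CAMK1D, CLK4 and TTK.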"}, "NCI-H1299 [6]": {"system": "NCI-H1299", "assay": "Inhibition of colony formation in human H1299 cells assessed as reduction in number of colonies measured after 10 days by crystal violet staining based assay", "format": "functional, cell-based", "summary_of_the_method": "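Colony formation in H1299 cells under continuous compound treatment for 10 days; colony number quantified and IC50 derived from dose-response.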"}, "NCI-H1299 [7]": {"system": "NCI-H1299", "assay": "Antiproliferative activity against human H1299 cells assessed as reduction in cell viability after 72 hrs by CCK-8 assay", "format": "functional, cell-based", "conditions": "NCI-H1299, 72 h", "summary_of_the_method": "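CCK-8 proliferation assay in H1299 cells; IC50 derived from dose-response; means of three independent experiments.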"}, "NCI-H1299 [8]": {"system": "NCI-H1299", "assay": "Antimigratory activity against human H1299 cells assessed as reduction in wound closure at 5 uM after 24 hrs by bright field microscopic based wound healing assay relative to control", "format": "functional", "conditions": "NCI-H1299, 24 h", "summary_of_the_method": "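Wound healing (scratch) migration assay in H1299 cells at 1.25, 2.5 and 5.0 μM; wound closure compared with blank control groups.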"}, "NCI-H1299 [9]": {"system": "NCI-H1299", "assay": "Antiinvasive activity against human H1299 cells at 1.25 uM after 24 hrs by crystal violet staining based transwell assay relative to control", "format": "functional", "conditions": "NCI-H1299, 24 h", "summary_of_the_method": "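H1299 NSCLC cells; transwell invasion assay over 24 h with compound at 1.25, 2.5 and 5.0 μM; invasion expressed relative to blank control.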"}}}
{"smiles": "CCc1ccc(C(=O)Nc2cc(F)cc(C(F)(F)F)c2)cc1-c1cc(C)cc(-c2cnc3cnccn23)c1", "values": [{"measurement": "IC50", "setting": "[1]", "result": 1740, "unit": "nM"}, {"measurement": "Ratio IC50", "setting": "Homo sapiens [2]", "result": 73}, {"measurement": "Ratio IC50", "setting": "Homo sapiens [3]", "result": 420}, {"measurement": "Activity", "setting": "[4]", "result": 0, "unit": "%"}, {"measurement": "Kd", "setting": "[5]", "result": "> 1000", "unit": "nM"}, {"measurement": "inhibition", "setting": "NCI-H1299 [6]", "result": "Dose-dependent effect"}, {"measurement": "IC50", "setting": "NCI-H1299 [6]; NCI-H1299, 240 h", "result": 46, "unit": "nM"}, {"measurement": "IC50", "setting": "NCI-H1299 [7]", "result": 6600, "unit": "nM"}, {"measurement": "inhibition at 5 µM", "setting": "NCI-H1299 [8]", "result": 84, "unit": "%"}, {"measurement": "inhibition at 1.25 µM", "setting": "NCI-H1299 [9]", "result": 17, "unit": "%"}]}
